# Calls of active or inactive are those of the source.
# Legend:
# Mus musculus [1] = assay: MNTD:Maximal nontoxic dose of the compound, done on mouse; sc; format: functional
# Summary of the method: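 Male Swiss-Webster mice dosed sc. The value is the highest dose causing no visible behavioural change (tremors, convulsions, hypomotility etc.), so that treated mice could not be told apart from untreated ones. Behaviour was scored by the Irwin method in groups of at least 10 animals.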
# Mus musculus [2] = assay: MAD: minimal dose able to induce a statistically significant increase of the pain threshold, done on mouse; sc; IA= inactive; format: functional, organism-based
# Summary of the method: (§1)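 Mouse hot plate test (52.5 ± 0.1 °C, 45 s cutoff) after sc dosing, in male Swiss-Webster mice. The value is the lowest dose giving a statistically significant rise in pain threshold. Dunnett's two-tailed test compared treated mice at maximum reaction time with pretest time, P < 0.05.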
# Mus musculus [3] = assay: Licking latency was measured after 15 min treatment (at dose=20 mg/kg) by using mouse hot plate test; format: functional
# Summary of the method: (§2)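 Male Swiss-Webster mice (22-28 g), 23 ± 1 °C, 12-h light/dark cycle, food and water ad libitum. Hot plate at 52.5 ± 0.1 °C with licking latency as read-out and 45 s cutoff. Mice with pre-drug latency below 12 or over 18 s were rejected. Compounds given sc, 5-12 mice per test. Significance was assessed by Dunnett's two-tailed test, P < 0.05.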
# Mus musculus [4] = assay: Licking latency was measured after 45 min treatment (at dose=20 mg/kg) by using mouse hot plate test; format: functional; summary of the method: as §2
# Mus musculus [5] = assay: Licking latency was measured after 45 min treatment (at dose=40 mg/kg) by using mouse hot plate test; format: functional; summary of the method: as §2
# Mus musculus [6] = assay: Licking latency was measured before treatment (at dose=20 mg/kg) by using mouse hot plate test; format: functional; summary of the method: as §2
# Mus musculus [7] = assay: Licking latency was measured before treatment (at dose=40 mg/kg) by using mouse hot plate test; format: functional
# Summary of the method: (§3)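 Male Swiss-Webster mice (22-28 g), 23 ± 1 °C, 12-h light/dark cycle. Hot plate at 52.5 ± 0.1 °C. Mice with pre-drug licking latency below 12 s or over 18 s were rejected. Cutoff 45 s. Compound given sc; latency read before dosing and at 15, 30 and 45 min. 5-12 mice per test.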
# Mus musculus [8] = assay: Licking latency was measured after 15 min treatment (at dose=40 mg/kg) by using mouse hot plate test; format: functional; summary of the method: as §2
# Mus musculus [9] = assay: Licking latency was measured after 30 min treatment (at dose=40 mg/kg) by using mouse hot plate test; format: functional; summary of the method: as §2
# Mus musculus [10] = assay: Licking latency was measured after 30 min treatment (at dose=20 mg/kg) by using mouse hot plate test; format: functional; summary of the method: as §2
# Mus musculus [11] = assay: MAD: minimal dose able to induce a statistically significant increase of the pain threshold, done on mouse; sc; format: functional; summary of the method: as §1
# Mus musculus [12] = assay: Licking latency was measured after 15 min treatment (at dose=25 mg/kg) by using mouse hot plate test; format: functional; summary of the method: as §2
# Mus musculus [13] = assay: Licking latency was measured after 30 min treatment (at dose=5 mg/kg) by using mouse hot plate test; format: functional; summary of the method: as §2
# Mus musculus [14] = assay: Licking latency was measured after 45 min treatment (at dose=25 mg/kg) by using mouse hot plate test; format: functional; summary of the method: as §2
# Mus musculus [15] = assay: Licking latency was measured before treatment (at dose=25 mg/kg) by using mouse hot plate test; format: functional; summary of the method: as §2
# Mus musculus [16] = assay: Licking latency was measured before treatment (at dose=5 mg/kg) by using mouse hot plate test; format: functional; summary of the method: as §3
# Mus musculus [17] = assay: Licking latency was measured after 15 min treatment (at dose=5 mg/kg) by using mouse hot plate test; format: functional; summary of the method: as §2
# Mus musculus [18] = assay: Licking latency was measured after 30 min treatment (at dose=25 mg/kg) by using mouse hot plate test; format: functional; summary of the method: as §2
# Mus musculus [19] = organism: Mus musculus; assay: Analgesic efficacy is expressed as percentage of that epibatidine, done on mouse.; format: functional
# Mus musculus [20] = organism: Mus musculus; assay: Analgesic efficacy is expressed as percentage of that morphine, done on mouse.; format: functional
# Mus musculus [21] = assay: Licking latency was measured after 45 min treatment (at dose=5 mg/kg) by using mouse hot plate test; format: functional; summary of the method: as §2
# Mus musculus [22] = assay: Licking latency was measured after 15 min treatment (at dose=3 mg/kg) by using mouse hot plate test; format: functional; summary of the method: as §2
# Mus musculus [23] = assay: Licking latency was measured after 15 min treatment (at dose=10 mg/kg) by using mouse hot plate test; format: functional; summary of the method: as §2
# Mus musculus [24] = assay: Licking latency was measured after 45 min treatment (at dose=10 mg/kg) by using mouse hot plate test; format: functional; summary of the method: as §2
# Mus musculus [25] = assay: Licking latency was measured after 45 min treatment (at dose=3 mg/kg) by using mouse hot plate test; format: functional; summary of the method: as §2
# Mus musculus [26] = assay: Licking latency was measured before treatment (at dose=10 mg/kg) by using mouse hot plate test; format: functional; summary of the method: as §2
# Mus musculus [27] = assay: Licking latency was measured before treatment (at dose=3 mg/kg) by using mouse hot plate test; format: functional; summary of the method: as §3
# Mus musculus [28] = assay: Licking latency was measured after 30 min treatment (at dose=10 mg/kg) by using mouse hot plate test; format: functional; summary of the method: as §2
# Mus musculus [29] = assay: Licking latency was measured after 30 min treatment (at dose=3 mg/kg) by using mouse hot plate test; format: functional; summary of the method: as §2
# Mus musculus [30] = assay: Licking latency was measured after 30 min treatment (at dose=25 mg/kg) by using mouse hot plate test (*P<0.01); format: functional; summary of the method: as §2
# Mus musculus [31] = assay: Licking latency was measured after 15 min treatment (at dose=25 mg/kg) by using mouse hot plate test (*P<0.01); format: functional; summary of the method: as §2
# Mus musculus [32] = assay: Licking latency was measured after 15 min treatment (at dose=15 mg/kg) by using mouse hot plate test (*P<0.01); format: functional; summary of the method: as §2
# Mus musculus [33] = assay: Licking latency was measured after 45 min treatment (at dose=15 mg/kg) by using mouse hot plate test (*P<0.01); format: functional; summary of the method: as §2
# Mus musculus [34] = assay: Licking latency was measured after 45 min treatment (at dose=25 mg/kg) by using mouse hot plate test (*P<0.01); format: functional; summary of the method: as §2
# Mus musculus [35] = assay: Licking latency was measured before treatment (at dose=15 mg/kg) by using mouse hot plate test; format: functional; summary of the method: as §2
# Mus musculus [36] = assay: Licking latency was measured after 30 min treatment (at dose=15 mg/kg) by using mouse hot plate test (*P<0.01); format: functional; summary of the method: as §2
Compound,MNTD (Mus musculus [1]) [mg/kg],MAD (Mus musculus [11]) [mg/kg],Licking latency (Mus musculus [12]) [s],Licking latency (Mus musculus [13]) [s],Licking latency (Mus musculus [14]) [s],Licking latency (Mus musculus [15]) [s],Licking latency (Mus musculus [16]) [s],Licking latency (Mus musculus [17]) [s],Licking latency (Mus musculus [18]) [s],Analgesic efficacy compared to epibatidine (Mus musculus [19]) [%],Analgesic efficacy compared to morphine (Mus musculus [20]) [%],Licking latency (Mus musculus [21]) [s],Licking latency (Mus musculus [23]) [s],Licking latency (Mus musculus [24]) [s],Licking latency (Mus musculus [26]) [s],Licking latency (Mus musculus [28]) [s],Licking latency (Mus musculus [30]) [s],other results
CCC(=O)N1C2CCC1CN(c1ccc(Cl)nn1)C2,>60,–,–,–,–,–,–,–,–,–,–,–,–,–,–,–,–,MAD (Mus musculus [2]): inactive; Licking latency (Mus musculus [3]): 17.1 s; Licking latency (Mus musculus [4]): 18 s; Licking latency (Mus musculus [5]): 18.4 s; Licking latency (Mus musculus [6]): 13.8 s; Licking latency (Mus musculus [7]): 14.5 s; Licking latency (Mus musculus [8]): 17 s; Licking latency (Mus musculus [9]): 16.4 s; Licking latency (Mus musculus [10]): 15.6 s
CSc1nc(Cl)cc(N2CC3CCC(C2)N3)n1,30,5,40.8,20.5,36.5,15.1,14.7,20.3,43.8,182,149,18.7,–,–,–,–,–,–
Clc1nccc(N2CC3CCC(C2)N3)n1,15,3,–,–,–,–,–,–,–,99,82,–,31.1,24.3,15.3,26,–,Licking latency (Mus musculus [22]): 21.3 s; Licking latency (Mus musculus [25]): 16.2 s; Licking latency (Mus musculus [27]): 14.5 s; Licking latency (Mus musculus [29]): 17.4 s
Clc1cc(N2CC3CCC(C2)N3)ncn1,30,10,39.5,–,39.1,14.9,–,–,–,156,127,–,22.2,19.6,13.6,19.7,38.5,–
Clc1ccc(N2C3CCC2CNC3)nn1,30,15,–,–,–,15,–,–,–,130,107,–,17,17.4,12.2,15.4,34.8,Licking latency (Mus musculus [31]): 35.5 s; Licking latency (Mus musculus [32]): 23.2 s; Licking latency (Mus musculus [33]): 20.6 s; Licking latency (Mus musculus [34]): 26.4 s; Licking latency (Mus musculus [35]): 15.3 s; Licking latency (Mus musculus [36]): 22.9 s
Clc1cccnc1N1CC2CCC(C1)N2,40,10,39.2,20.3,27.5,15.3,13.7,21.3,29.7,151,124,18.3,–,–,–,–,–,–
